The values below come from ChEMBL document CHEMBL3124926, “Identification of highly efficacious glucocorticoid receptor agonists with a potential for reduced clinical bone side effects” (J Med Chem, 2014).

The structures appear in SMILES notation. Converted amounts (≈) assume the structure as drawn. A value given as a limit tells only on which side of the number the result lay.

The target in series [1] is T1, Glucocorticoid receptor (Homo sapiens) (UniProt P04150).
T1 sequence (whole entry): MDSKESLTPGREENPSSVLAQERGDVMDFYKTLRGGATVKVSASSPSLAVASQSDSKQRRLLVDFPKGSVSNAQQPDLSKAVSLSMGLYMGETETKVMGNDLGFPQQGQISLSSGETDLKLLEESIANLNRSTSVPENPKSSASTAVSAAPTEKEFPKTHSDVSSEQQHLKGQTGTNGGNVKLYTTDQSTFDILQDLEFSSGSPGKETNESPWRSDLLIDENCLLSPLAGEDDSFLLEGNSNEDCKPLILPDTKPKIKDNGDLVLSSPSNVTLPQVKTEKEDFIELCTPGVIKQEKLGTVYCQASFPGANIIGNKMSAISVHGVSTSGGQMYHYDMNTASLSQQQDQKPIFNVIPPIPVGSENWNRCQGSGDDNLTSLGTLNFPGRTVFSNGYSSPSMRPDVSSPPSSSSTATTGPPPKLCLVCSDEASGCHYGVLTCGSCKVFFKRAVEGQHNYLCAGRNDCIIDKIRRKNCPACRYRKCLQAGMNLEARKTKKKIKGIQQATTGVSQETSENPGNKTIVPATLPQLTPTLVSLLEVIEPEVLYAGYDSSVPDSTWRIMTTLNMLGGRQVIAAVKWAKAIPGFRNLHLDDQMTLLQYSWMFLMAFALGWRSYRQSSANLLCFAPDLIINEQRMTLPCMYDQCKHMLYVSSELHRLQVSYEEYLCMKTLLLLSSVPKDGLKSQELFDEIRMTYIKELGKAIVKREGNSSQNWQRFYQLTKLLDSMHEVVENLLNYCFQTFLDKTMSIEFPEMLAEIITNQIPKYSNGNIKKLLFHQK
As to the kind of experiment: Agonist activity at glucocorticoid receptor in human HeLa cells transfected with luciferase gene linked to MMTV promoter assessed as induction of luciferase transactivation activity at 2 uM after 6 hrs by luminescence assay. Format: cell-based. Put shortly:
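HeLa cells stably carrying an MMTV-luciferase construct, plated the day before at 25000/well in DMEM with 3% FBS. Medium replaced, then compound added (0.2% DMSO final); 1 μM dexamethasone wells = 100% induction, vehicle = background. Incubated 6 h at 37 °C, 5% CO2. Luminescence read after lysis; activation expressed as % of positive control. Top concentration 2 μM.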

The target in a further series is T2, Glucocorticoid receptor (Homo sapiens, UniProt P04150).
T2 sequence (P04150 whole entry): T1 sequence (whole entry)
Put plainly: Transrepression activity at glucocorticoid receptor in human fibroblasts assessed as inhibition of IL-1-induced IL-6 production after 18 to 24 hrs. The method, boiled down: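 Human foreskin fibroblasts grown in Iscove's medium with 10% charcoal/dextran-treated FBS, plated at 20000/well two days before. Medium replaced, then compound (0.4% DMSO final) and recombinant human IL-1 (1 ng/mL final) added. 18–24 h at 37 °C; IL-6 in medium quantified by electrochemiluminescence, DELFIA or ELISA. IC50 by four-parameter fit of duplicate 11-point curves. Efficacy relative to dexamethasone (100%); top concentration 2 μM.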

The target in series [2] is T3, Mineralocorticoid receptor (Homo sapiens, UniProt P08235).
T3 sequence (P08235 whole entry): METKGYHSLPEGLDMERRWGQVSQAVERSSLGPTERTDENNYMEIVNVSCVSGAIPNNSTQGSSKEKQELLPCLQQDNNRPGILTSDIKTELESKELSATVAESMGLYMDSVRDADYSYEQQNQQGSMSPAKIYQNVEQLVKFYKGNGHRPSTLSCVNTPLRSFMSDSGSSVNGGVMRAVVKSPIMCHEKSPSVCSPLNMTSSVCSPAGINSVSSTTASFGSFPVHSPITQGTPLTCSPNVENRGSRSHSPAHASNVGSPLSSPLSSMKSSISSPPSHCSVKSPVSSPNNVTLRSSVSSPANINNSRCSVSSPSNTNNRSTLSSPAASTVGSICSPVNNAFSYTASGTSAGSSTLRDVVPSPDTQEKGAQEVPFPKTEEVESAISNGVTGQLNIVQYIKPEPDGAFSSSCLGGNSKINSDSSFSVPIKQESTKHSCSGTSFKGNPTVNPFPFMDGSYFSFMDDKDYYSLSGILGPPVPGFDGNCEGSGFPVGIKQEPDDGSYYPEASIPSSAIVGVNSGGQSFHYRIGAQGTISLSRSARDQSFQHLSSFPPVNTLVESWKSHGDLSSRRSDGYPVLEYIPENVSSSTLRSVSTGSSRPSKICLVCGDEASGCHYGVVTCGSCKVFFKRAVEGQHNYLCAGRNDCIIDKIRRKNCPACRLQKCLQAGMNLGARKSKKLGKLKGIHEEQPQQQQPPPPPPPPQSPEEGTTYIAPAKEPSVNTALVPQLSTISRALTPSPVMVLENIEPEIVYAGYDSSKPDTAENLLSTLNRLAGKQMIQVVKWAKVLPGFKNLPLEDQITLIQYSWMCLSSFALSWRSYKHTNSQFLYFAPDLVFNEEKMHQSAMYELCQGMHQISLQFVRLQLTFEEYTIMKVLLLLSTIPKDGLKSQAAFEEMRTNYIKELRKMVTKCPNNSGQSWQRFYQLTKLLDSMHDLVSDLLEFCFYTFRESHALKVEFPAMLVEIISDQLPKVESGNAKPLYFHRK
Put plainly: Competitive binding affinity to mineralocorticoid receptor (unknown origin) expressed in baculovirus-infected cell system after 1 hr by fluorescence polarization assay in presence of tetramethylrhodamine-labeled dexamethasone. Put shortly: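 Lysates of baculovirus-infected insect cells co-expressing receptor with HSP-70, HSP-90 and p23 (GR diluted 300-fold, MR 17-fold). Probe 5 nM tetramethylrhodamine-dexamethasone in TES/KCl/molybdate/EDTA/CHAPS/glycerol/DTT buffer, pH 7.4, 1% DMSO. 1 h at room temperature in the dark; fluorescence polarization read (ex 550/em 580 nm). Background set with 2 μM dexamethasone. IC50 from duplicate 11-point curves, four-parameter fit, mean of at least two determinations.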

The nature of series [3]: Cmax in B10.RIII mouse at 100 mg/kg, po. It counts as ADME, organism-based. Also noted: dose 100 mg/kg, route oral. The conditions noted are these: in vivo. Put shortly:
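Plasma levels measured in satellite B10.RIII mice (n = 3) after a single 100 mg/kg oral dose.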

Series [4] concerns Mus musculus. Put plainly: Antiinflammatory activity in po dosed Balb/c mouse assessed as inhibition of LPS-induced TNFalpha production administered 60 mins prior to LPS challenge measured after 1 hr by […]. It counts as functional.
A short description of series [5]: Oral bioavailability in rat at 30 mg/kg. Format: ADME, organism-based. The conditions noted are these: in vivo.
Series [6] is described as follows: Permeability across human Caco2 cells. The conditions noted are these: Caco-2, read-out: permeability. It counts as ADME, cell-based. (In general: Caco-2 monolayers are a common model of the intestinal barrier.)
Series [7] can be described thus: Aqueous solubility of the compound in buffer at pH 7. Format: physicochemical.
Series [8] has as its system Mus musculus. Put plainly: Toxicity in collagen-induced B10.RIII mouse arthritis model assessed as change in body fat at 100 mg/kg, po qd for 35 days relative to 1% methylcellulose-treated control. To be noted: in vivo, 840 h. Also on record: dose 100 mg/kg, route oral. It counts as organism-based. Put shortly:
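Female B10.RIII mice were immunized at 12–15 weeks with porcine type II collagen emulsified in complete Freund's adjuvant (100 μg intradermal, tail base). Animals were enrolled at first arthritis signs, 10 per group, and dosed orally once daily for five weeks in 1% methylcellulose. Paws were scored 1–4 each (max 16), with AUC taken. Serum was collected at day 35. Femur cortical thickness was measured by microCT in non-immunized, age-matched mice given the same dosing.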

The term Emax denotes the maximal effect, on the per cent scale that the assay sets. Broadly, the IC50 is the concentration at which inhibition is half-maximal. With `CC(C)(CC(O)(Cc1cc2ncncc2[nH]1)C(F)(F)F)c1ccc(F)cc1O` (racemic), the Emax in series [1] was found to be 22%. Moreover, the IC50 was found to be 9 nM at Glucocorticoid receptor and 1200 nM in [2].
As to `Cc1ccc(F)cc1C(C)(C)CC(O)(Cc1cc2cc(-c3ccccc3)nnc2[nH]1)C(F)(F)F` (racemic), the Emax in series [1] was 75%. Moreover, the IC50 at Glucocorticoid receptor is 6 nM; in [2], more than 2000 nM.
Usually Cmax stands for the peak of the concentration-time curve. One may read the ED50 as the dose at which the effect has come halfway, by size or by number of responders. The bioavailability is dose-corrected exposure relative to a reference, in per cent. In series [3], `Cc1ccc(F)cc1C(C)(C)C[C@@](O)(Cc1cc2nnccc2[nH]1)C(F)(F)F` registered a Cmax of 38.9 µM. In addition, the ED50 in the series with Mus musculus [4] came out at 3 mg/kg. The bioavailability in series [5] was 9%. For the same molecule, in [1], the Emax was determined as 0%. Besides, the IC50 at Glucocorticoid receptor amounted to 9 nM; in series [2] it was 260 nM.
As for `CC(C)(CC(O)(Cc1cc2ncncc2[nH]1)C(F)(F)F)c1cc(Cl)cc2c1OCC2` (racemic), the Emax in series [1] came out at 12%. Moreover, the IC50 at Glucocorticoid receptor stood at 13 nM; in [2] it was 340 nM.
`Cc1ccc(F)cc1C(C)(C)CC(O)(Cc1cc2nc(-c3ccccc3)ncc2[nH]1)C(F)(F)F` (racemic): the Emax in [1] came to 36%. The IC50 was determined as 8 nM on Glucocorticoid receptor and 1900 nM in [2].
As for `Cc1ccc(F)cc1C(C)(C)CC(O)(Cc1cc2nc(-c3cccnc3)ncc2[nH]1)C(F)(F)F` (racemic), the Emax in series [1] is 32%. For the same molecule, the values for the IC50 (on Glucocorticoid receptor; in [2]) were 12 nM and more than 2000 nM, respectively.
For the molecule `Cc1ccc(F)cc1C(C)(C)CC(O)(Cc1cc2nc(N3CCS(=O)(=O)CC3)ncc2[nH]1)C(F)(F)F` (racemic), the Emax in [1] was found to be 22%. Further, the results for the IC50 (at Glucocorticoid receptor; in series [2]) were 19 nM and more than 2000 nM, respectively.
Usually solubility stands for how much of the substance goes into solution per volume. Read a low solubility as a poorly soluble substance. Regarding `Cc1ccc(F)cc1C(C)(C)CC(O)(Cc1cc2nnccc2[nH]1)C(F)(F)F` (racemic), the Papp in series [6] was 13 ×10⁻⁶ cm/s. Besides, in [7], the solubility came to 2 µg/mL (≈ 5.06 µM). Moreover, in series [1], the Emax came out at 7%. The figures for the half-maximal inhibitory concentration (IC50) (at Glucocorticoid receptor; in series [2]) were 16 nM and 615 nM, respectively.
`Cc1ccc(F)cc1C(C)(C)CC(O)(Cc1cc2ncncc2[nH]1)C(F)(F)F` (racemic): in [6], the Papp turned out to be 11 ×10⁻⁶ cm/s. This molecule displayed a solubility in [7] of 11 µg/mL (≈ 27.8 µM). Further, in series [1], the Emax is 0%. Moreover, the figures for the IC50 (on Glucocorticoid receptor; in series [2]) were 19 nM and 855 nM, respectively.
In the case of `Cc1ccc(F)cc1C(C)(C)C[C@@](O)(Cc1cc2ncncc2[nH]1)C(F)(F)F`, the Activity in the series on Mus musculus [8] came out at 32%. Moreover, the concentration in series [3] peaked (Cmax) at 4.32 µM. For the same molecule, the ED50 in the series with Mus musculus [4] is 1 mg/kg. For the same molecule, the bioavailability in [5] amounted to 13%. Besides, the Emax in series [1] amounted to 0%. The IC50 is 13 nM at Glucocorticoid receptor and 475 nM in series [2].
